# Assay results taken from ChEMBL document CHEMBL1687755, “PER-6, an extended-spectrum beta-lactamase from Aeromonas allosaccharophila” (Antimicrob Agents Chemother, 2010).
# How the values were obtained:
# [1] = test system: Escherichia coli; assay: Antimicrobial activity against Escherichia coli DH10B by agar dilution method; format: functional; conditions: K-12 DH10B
# Summary of the method: (§1)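 MICs measured by agar dilution on Mueller-Hinton agar plates, the method used for imipenem and imipenem combined with clavulanate; other MICs were obtained by Etest. Results were interpreted according to CLSI guidelines. Test strains were E. coli DH10B recombinants carrying cloned PER-1, PER-2 or PER-6 β-lactamase genes.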
# [2] = test system: Escherichia coli; assay: Antimicrobial activity against Escherichia coli DH10B harboring recombinant Aeromonas allosaccharophila AL-1 beta-lactamase PER1 by agar dilution method; format: functional; conditions: K-12 DH10B
# [3] = test system: Escherichia coli; assay: Antimicrobial activity against Escherichia coli DH10B harboring recombinant Aeromonas allosaccharophila AL-1 beta-lactamase PER6 by agar dilution method; format: functional; conditions: K-12 DH10B
# [4] = test system: Escherichia coli; assay: Antimicrobial activity against Escherichia coli DH10B harboring recombinant Aeromonas allosaccharophila AL-1 beta-lactamase PER2 by agar dilution method; format: functional; conditions: K-12 DH10B
# [5] = test system: Aeromonas allosaccharophila; assay: Antimicrobial activity against Aeromonas allosaccharophila AL-1 expressing beta-lactamase PER6 by agar dilution method; format: functional
# Summary of the method: (§2)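 The test organism was environmental isolate AL-1, recovered from Seine River water on MacConkey agar containing ceftazidime (2 μg/ml). It was identified by API 32GN and 16S rRNA gene sequencing. MICs were determined by agar dilution on Mueller-Hinton agar and interpreted by CLSI guidelines.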
# [6] = test system: Aeromonas allosaccharophila; assay: Ratio of Kcat to Km for Aeromonas allosaccharophila AL-1 beta-lactamase PER2
# [7] = test system: Aeromonas allosaccharophila; assay: Antimicrobial activity against Aeromonas allosaccharophila AL-1 expressing beta-lactamase PER6 by agar dilution method in presence of 4 ug/ml of clavulanic acid; format: functional; summary of the method: as §2
# [8] = test system: Escherichia coli; assay: Antimicrobial activity against Escherichia coli DH10B harboring recombinant Aeromonas allosaccharophila AL-1 beta-lactamase PER2 by agar dilution method in presence of 4 ug/ml of clavulanic acid; format: functional; conditions: K-12 DH10B
# [9] = test system: Escherichia coli; assay: Antimicrobial activity against Escherichia coli DH10B by agar dilution method in presence of 4 ug/ml of clavulanic acid; format: functional; conditions: K-12 DH10B; summary of the method: as §1
# [10] = test system: Escherichia coli; assay: Antimicrobial activity against Escherichia coli DH10B harboring recombinant Aeromonas allosaccharophila AL-1 beta-lactamase PER1 by agar dilution method in presence of 4 ug/ml of clavulanic acid; format: functional; conditions: K-12 DH10B
# [11] = test system: Escherichia coli; assay: Antimicrobial activity against Escherichia coli DH10B harboring recombinant Aeromonas allosaccharophila AL-1 beta-lactamase PER6 by agar dilution method in presence of 4 ug/ml of clavulanic acid; format: functional; conditions: K-12 DH10B
# [12] = substrate: C[C@@H](O)[C@H]1C(=O)N2C(C(=O)O)=C(SCCNC=N)C[C@H]12; assay: (§3) Ratio of Kcat to Km for Aeromonas allosaccharophila AL-1 beta-lactamase PER6
# Summary of the method: (§4)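 PER-6 enzyme was purified from a crude extract of E. coli DH10B(pPER-6). Purification used cation exchange on S-Sepharose at pH 6.8, then anion exchange on Q-Sepharose at pH 8. Purity was >90% by SDS-PAGE. The purified enzyme was used for hydrolysis and inhibition measurements.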
# [13] = substrate: C[C@H]1[C@H](NC(=O)/C(=N\OC(C)(C)C(=O)O)c2csc(N)n2)C(=O)N1S(=O)(=O)O; assay: as §3; summary of the method: as §4
# [14] = substrate: CO/N=C(\C(=O)N[C@@H]1C(=O)N2C(C(=O)[O-])=C(C[N+]3(C)CCCC3)CS[C@H]12)c1csc(N)n1; assay: as §3; summary of the method: as §4
# [15] = substrate: CO/N=C(\C(=O)N[C@@H]1C(=O)N2C(C(=O)O)=C(COC(C)=O)CS[C@H]12)c1csc(N)n1; assay: as §3; summary of the method: as §4
# [16] = substrate: CC1(C)S[C@@H]2[C@H](NC(=O)[C@H](C(=O)O)c3ccsc3)C(=O)N2[C@H]1C(=O)O; assay: as §3; summary of the method: as §4
# [17] = substrate: CC(C)(O/N=C(\C(=O)N[C@@H]1C(=O)N2C(C(=O)[O-])=C(C[n+]3ccccc3)CS[C@H]12)c1csc(N)n1)C(=O)O; assay: as §3; summary of the method: as §4
# [18] = substrate: CC1(C)S[C@@H]2[C@H](NC(=O)[C@H](N)c3ccccc3)C(=O)N2[C@H]1C(=O)O; assay: as §3; summary of the method: as §4
# [19] = substrate: CC1(C)S[C@@H]2[C@H](NC(=O)Cc3ccccc3)C(=O)N2[C@H]1C(=O)O; assay: as §3; summary of the method: as §4
# [20] = substrate: CC(=O)OCC1=C(C(=O)O)N2C(=O)[C@@H](NC(=O)Cc3cccs3)[C@H]2SC1; assay: as §3; summary of the method: as §4
# [21] = substrate: C[C@@H](O)[C@H]1C(=O)N2C(C(=O)O)=C(S[C@@H]3CN[C@H](C(=O)N(C)C)C3)[C@H](C)[C@H]12; assay: as §3; summary of the method: as §4
# [22] = substrate: CO/N=C(\C(=O)N[C@@H]1C(=O)N2C(C(=O)[O-])=C(C[n+]3cccc4c3CCC4)CS[C@H]12)c1csc(N)n1; assay: as §3; summary of the method: as §4
# [23] = substrate: C[C@@H](O)[C@H]1C(=O)N2C(C(=O)O)=C(S[C@@H]3CN[C@H](C(=O)Nc4cccc(C(=O)O)c4)C3)[C@H](C)[C@H]12; assay: as §3; summary of the method: as §4
# [24] = substrate: CCN1CCN(C(=O)N[C@@H](C(=O)N[C@@H]2C(=O)N3[C@@H]2SC(C)(C)[C@@H]3C(=O)O)c2ccccc2)C(=O)C1=O; assay: as §3; summary of the method: as §4
# [25] = substrate: C[C@@H](O)[C@H]1C(=O)N2C(C(=O)O)=C(SCCNC=N)C[C@H]12; assay: (§5) Activity at Aeromonas allosaccharophila AL-1 beta-lactamase PER6; summary of the method: as §4
# [26] = substrate: C[C@H]1[C@H](NC(=O)/C(=N\OC(C)(C)C(=O)O)c2csc(N)n2)C(=O)N1S(=O)(=O)O; assay: as §5; summary of the method: as §4
# [27] = substrate: CO/N=C(\C(=O)N[C@@H]1C(=O)N2C(C(=O)[O-])=C(C[N+]3(C)CCCC3)CS[C@H]12)c1csc(N)n1; assay: as §5; summary of the method: as §4
# [28] = substrate: CO/N=C(\C(=O)N[C@@H]1C(=O)N2C(C(=O)O)=C(COC(C)=O)CS[C@H]12)c1csc(N)n1; assay: as §5; summary of the method: as §4
# [29] = substrate: CC1(C)S[C@@H]2[C@H](NC(=O)[C@H](C(=O)O)c3ccsc3)C(=O)N2[C@H]1C(=O)O; assay: as §5; summary of the method: as §4
# [30] = substrate: CC(C)(O/N=C(\C(=O)N[C@@H]1C(=O)N2C(C(=O)[O-])=C(C[n+]3ccccc3)CS[C@H]12)c1csc(N)n1)C(=O)O; assay: as §5; summary of the method: as §4
# [31] = substrate: CC1(C)S[C@@H]2[C@H](NC(=O)[C@H](N)c3ccccc3)C(=O)N2[C@H]1C(=O)O; assay: as §5; summary of the method: as §4
# [32] = substrate: CC1(C)S[C@@H]2[C@H](NC(=O)Cc3ccccc3)C(=O)N2[C@H]1C(=O)O; assay: as §5; summary of the method: as §4
# [33] = substrate: CC(=O)OCC1=C(C(=O)O)N2C(=O)[C@@H](NC(=O)Cc3cccs3)[C@H]2SC1; assay: as §5; summary of the method: as §4
# [34] = substrate: C[C@@H](O)[C@H]1C(=O)N2C(C(=O)O)=C(S[C@@H]3CN[C@H](C(=O)N(C)C)C3)[C@H](C)[C@H]12; assay: as §5; summary of the method: as §4
# [35] = substrate: CO/N=C(\C(=O)N[C@@H]1C(=O)N2C(C(=O)[O-])=C(C[n+]3cccc4c3CCC4)CS[C@H]12)c1csc(N)n1; assay: as §5; summary of the method: as §4
# [36] = substrate: C[C@@H](O)[C@H]1C(=O)N2C(C(=O)O)=C(S[C@@H]3CN[C@H](C(=O)Nc4cccc(C(=O)O)c4)C3)[C@H](C)[C@H]12; assay: as §5; summary of the method: as §4
# [37] = substrate: CCN1CCN(C(=O)N[C@@H](C(=O)N[C@@H]2C(=O)N3[C@@H]2SC(C)(C)[C@@H]3C(=O)O)c2ccccc2)C(=O)C1=O; assay: as §5; summary of the method: as §4
molecule,measurement,setting,value
CO/N=C(\C(=O)N[C@@H]1C(=O)N2C(C(=O)[O-])=C(C[n+]3cccc4c3CCC4)CS[C@H]12)c1csc(N)n1 [CEFPIROME],MIC,[1],0.06 µg/mL
same,MIC,[2],16 µg/mL
same,MIC,[3],8 µg/mL
same,MIC,[4],16 µg/mL
same,MIC,[5],0.5 µg/mL
CC(C)(O/N=C(\C(=O)N[C@@H]1C(=O)N2C(C(=O)[O-])=C(C[n+]3ccccc3)CS[C@H]12)c1csc(N)n1)C(=O)O [CEFTAZIDIME],MIC,[1],0.5 µg/mL
same,kcat/Km,[6],430000 M⁻¹ s⁻¹
same,MIC,[2],> 256 µg/mL
same,MIC,[3],> 256 µg/mL
same,MIC,[4],> 256 µg/mL
same,MIC,[5],128 µg/mL
CC(=O)OCC1=C(C(=O)O)N2C(=O)[C@@H](NC(=O)Cc3cccs3)[C@H]2SC1 [CEPHALOTHIN],MIC,[1],2 µg/mL
same,kcat/Km,[6],670000 M⁻¹ s⁻¹
same,MIC,[2],> 256 µg/mL
same,MIC,[3],> 256 µg/mL
same,MIC,[4],> 256 µg/mL
same,MIC,[5],16 µg/mL
C[C@@H](O)[C@H]1C(=O)N2C(C(=O)O)=C(SCCNC=N)C[C@H]12 [IMIPENEM ANHYDROUS],kcat/Km,[6],< 10000 M⁻¹ s⁻¹
same,MIC,[7],0.5 µg/mL
same,MIC,[5],1 µg/mL
C[C@@H](O)[C@H]1C(=O)N2C(C(=O)O)=C(S[C@@H]3CN[C@H](C(=O)N(C)C)C3)[C@H](C)[C@H]12 [MEROPENEM],MIC,[1],0.06 µg/mL
same,MIC,[2],0.03 µg/mL
same,MIC,[4],0.03 µg/mL
same,MIC,[5],0.06 µg/mL
CO[C@@]1(NC(=O)C(C(=O)O)c2ccc(O)cc2)C(=O)N2C(C(=O)O)=C(CSc3nnnn3C)CO[C@@H]21 (some centres undefined) [MOXALACTAM],MIC,[1],0.12 µg/mL
same,MIC,[2],1 µg/mL
same,MIC,[3],2 µg/mL
same,MIC,[4],0.5 µg/mL
same,MIC,[5],< 0.06 µg/mL
CCN1CCN(C(=O)N[C@@H](C(=O)N[C@@H]2C(=O)N3[C@@H]2SC(C)(C)[C@@H]3C(=O)O)c2ccccc2)C(=O)C1=O [PIPERACILLIN],MIC,[1],1 µg/mL
same,kcat/Km,[6],200000 M⁻¹ s⁻¹
same,MIC,[2],32 µg/mL
same,MIC,[3],256 µg/mL
same,MIC,[4],256 µg/mL
same,MIC,[5],4 µg/mL
CC1(C)S[C@@H]2[C@H](NC(=O)[C@H](C(=O)O)c3ccsc3)C(=O)N2[C@H]1C(=O)O [TICARCILLIN],MIC,[1],4 µg/mL
same,MIC,[8],16 µg/mL
same,MIC,[9],4 µg/mL
same,MIC,[7],256 µg/mL
same,MIC,[2],> 256 µg/mL
same,MIC,[10],16 µg/mL
same,MIC,[3],> 256 µg/mL
same,MIC,[4],> 256 µg/mL
same,MIC,[11],12 µg/mL
same,MIC,[5],> 256 µg/mL
"Extended-spectrum beta-lactamase PER-6 (Aeromonas allosaccharophila), D5HSX5 (protein) MNVIAKGVFTTTALLMLSLSSWVVSAQSPLLKEQIETIVTGKKATVGVAVWGPDDLEPLLVNPFEKFPMQSVFKMHLAMLVLHQVDQGKLDLNKTVAVNRAAVLQNTWSPMMKDHQGDEFTVTVQQLLQYSVSHSDNVACDLLFELVGGPAALHAYIQSLGIKETEVVANEAQMHADDQVQYKNWTSMKAAAQLLRKFEQKKQLSETSQALLWKWMVETTTGPQRLKGLLPAGTVVAHKTGTSGVRAGKTAATNDIGVIMLPDGRPLLVAVFVKDSAESARTNEAIIAQVAQAAYQFELKKLSAVSPD",kcat/Km,[12],4000 M⁻¹ s⁻¹
same,kcat/Km,[13],7.5e+07 M⁻¹ s⁻¹
same,kcat/Km,[14],5000 M⁻¹ s⁻¹
same,kcat/Km,[15],45000 M⁻¹ s⁻¹
same,kcat/Km,[16],50000 M⁻¹ s⁻¹
same,kcat/Km,[17],1e+07 M⁻¹ s⁻¹
same,kcat/Km,[18],50000 M⁻¹ s⁻¹
same,kcat/Km,[19],25000 M⁻¹ s⁻¹
same,kcat/Km,[20],145000 M⁻¹ s⁻¹
same,kcat/Km,[21],400 M⁻¹ s⁻¹
same,kcat/Km,[22],8000 M⁻¹ s⁻¹
same,kcat/Km,[23],300 M⁻¹ s⁻¹
same,kcat/Km,[24],25000 M⁻¹ s⁻¹
same,Km,[25],1.5 µM
same,kcat,[25],0.006 s⁻¹
same,Km,[26],40 µM
same,kcat,[26],3 s⁻¹
same,Km,[27],2000 µM
same,kcat,[27],10 s⁻¹
same,Km,[28],900 µM
same,kcat,[28],40 s⁻¹
same,Km,[29],9 µM
same,kcat,[29],0.4 s⁻¹
same,Km,[30],1000 µM
same,kcat,[30],12 s⁻¹
same,Km,[31],20 µM
same,kcat,[31],1 s⁻¹
same,Km,[32],200 µM
same,kcat,[32],5 s⁻¹
same,Km,[33],55 µM
same,kcat,[33],8 s⁻¹
same,Km,[34],10 µM
same,kcat,[34],0.004 s⁻¹
same,Km,[35],1500 µM
same,kcat,[35],12 s⁻¹
same,Km,[36],7 µM
same,kcat,[36],0.002 s⁻¹
same,Km,[37],4 µM
same,kcat,[37],0.1 s⁻¹
